Experimental data from ChEMBL document CHEMBL1131161 (J Med Chem, 1998).

What was measured:
Androgen receptor [1] = biological target: T1, Androgen receptor (Homo sapiens, UniProt P10275); test: Inhibitory activity (IC50) against human androgen receptor expressed in CV-1 cells; format: cell-based
T1 sequence (P10275 whole entry): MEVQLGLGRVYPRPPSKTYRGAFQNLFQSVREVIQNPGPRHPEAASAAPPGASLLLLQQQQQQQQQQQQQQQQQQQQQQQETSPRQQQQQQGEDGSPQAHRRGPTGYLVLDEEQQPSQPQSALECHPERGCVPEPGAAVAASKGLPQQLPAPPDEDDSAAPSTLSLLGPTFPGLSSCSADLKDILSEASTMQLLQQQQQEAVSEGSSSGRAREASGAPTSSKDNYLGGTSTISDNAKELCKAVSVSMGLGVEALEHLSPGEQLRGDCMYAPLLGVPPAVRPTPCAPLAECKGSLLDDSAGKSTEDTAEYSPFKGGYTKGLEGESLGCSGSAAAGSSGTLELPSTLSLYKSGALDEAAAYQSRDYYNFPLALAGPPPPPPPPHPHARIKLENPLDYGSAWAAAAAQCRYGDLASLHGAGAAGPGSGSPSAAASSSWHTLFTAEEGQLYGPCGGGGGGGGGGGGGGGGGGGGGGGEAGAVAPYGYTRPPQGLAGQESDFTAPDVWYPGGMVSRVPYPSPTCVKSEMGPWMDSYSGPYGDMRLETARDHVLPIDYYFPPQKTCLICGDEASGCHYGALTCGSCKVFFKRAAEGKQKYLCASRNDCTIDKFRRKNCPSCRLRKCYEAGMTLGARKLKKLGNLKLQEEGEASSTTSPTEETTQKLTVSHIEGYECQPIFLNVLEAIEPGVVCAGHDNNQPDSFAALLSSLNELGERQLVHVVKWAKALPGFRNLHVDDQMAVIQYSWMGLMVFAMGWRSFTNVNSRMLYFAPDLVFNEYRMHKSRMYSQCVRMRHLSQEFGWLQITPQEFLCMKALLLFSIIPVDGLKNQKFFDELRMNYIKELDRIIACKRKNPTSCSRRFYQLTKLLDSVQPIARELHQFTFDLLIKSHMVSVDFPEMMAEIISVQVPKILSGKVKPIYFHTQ
In short: (§1)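 Cotransfection assays in CV-1 cells with a luciferase reporter, read as normalized LUC expression. In antagonist mode, the reference agonists were DHT for hAR, dexamethasone for hGR and aldosterone for hMR. Antagonist efficacy was expressed as the percent of maximal inhibition of the agonist. Values are means of at least three separate experiments in triplicate, or of two experiments.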

Glucocorticoid receptor [2] = biological target: T2, Glucocorticoid receptor (Homo sapiens, UniProt P04150); test: biochemical
T2 sequence (P04150 whole entry): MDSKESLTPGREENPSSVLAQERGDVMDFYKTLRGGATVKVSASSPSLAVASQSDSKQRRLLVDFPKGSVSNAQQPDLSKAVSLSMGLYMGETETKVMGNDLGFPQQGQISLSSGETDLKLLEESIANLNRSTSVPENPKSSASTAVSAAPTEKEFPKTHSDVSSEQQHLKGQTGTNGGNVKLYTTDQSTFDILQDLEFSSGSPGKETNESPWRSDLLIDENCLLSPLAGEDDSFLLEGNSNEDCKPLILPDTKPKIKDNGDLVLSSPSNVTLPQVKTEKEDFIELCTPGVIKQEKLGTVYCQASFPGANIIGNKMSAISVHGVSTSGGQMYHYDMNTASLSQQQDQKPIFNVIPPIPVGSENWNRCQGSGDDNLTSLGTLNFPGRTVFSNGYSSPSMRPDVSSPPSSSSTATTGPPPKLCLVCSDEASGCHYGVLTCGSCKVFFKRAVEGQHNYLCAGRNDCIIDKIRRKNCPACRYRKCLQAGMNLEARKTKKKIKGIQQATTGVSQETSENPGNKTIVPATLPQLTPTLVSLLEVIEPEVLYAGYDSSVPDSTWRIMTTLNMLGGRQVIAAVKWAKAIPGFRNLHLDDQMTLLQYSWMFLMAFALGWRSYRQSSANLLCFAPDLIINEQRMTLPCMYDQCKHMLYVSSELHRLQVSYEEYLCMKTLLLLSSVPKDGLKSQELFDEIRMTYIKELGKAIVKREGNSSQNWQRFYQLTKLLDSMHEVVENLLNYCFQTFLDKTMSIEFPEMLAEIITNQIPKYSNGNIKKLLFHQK

Glucocorticoid receptor [3] = biological target: T2, Glucocorticoid receptor; test: Inhibitory activity (IC50) against human glucocorticoid receptor expressed in CV-1 cells; format: cell-based; in short: as §1
Progesterone receptor = biological target: T3, Progesterone receptor (Homo sapiens, UniProt P06401); test: Binding affinity against human progesterone receptor
T3 sequence (P06401 whole entry): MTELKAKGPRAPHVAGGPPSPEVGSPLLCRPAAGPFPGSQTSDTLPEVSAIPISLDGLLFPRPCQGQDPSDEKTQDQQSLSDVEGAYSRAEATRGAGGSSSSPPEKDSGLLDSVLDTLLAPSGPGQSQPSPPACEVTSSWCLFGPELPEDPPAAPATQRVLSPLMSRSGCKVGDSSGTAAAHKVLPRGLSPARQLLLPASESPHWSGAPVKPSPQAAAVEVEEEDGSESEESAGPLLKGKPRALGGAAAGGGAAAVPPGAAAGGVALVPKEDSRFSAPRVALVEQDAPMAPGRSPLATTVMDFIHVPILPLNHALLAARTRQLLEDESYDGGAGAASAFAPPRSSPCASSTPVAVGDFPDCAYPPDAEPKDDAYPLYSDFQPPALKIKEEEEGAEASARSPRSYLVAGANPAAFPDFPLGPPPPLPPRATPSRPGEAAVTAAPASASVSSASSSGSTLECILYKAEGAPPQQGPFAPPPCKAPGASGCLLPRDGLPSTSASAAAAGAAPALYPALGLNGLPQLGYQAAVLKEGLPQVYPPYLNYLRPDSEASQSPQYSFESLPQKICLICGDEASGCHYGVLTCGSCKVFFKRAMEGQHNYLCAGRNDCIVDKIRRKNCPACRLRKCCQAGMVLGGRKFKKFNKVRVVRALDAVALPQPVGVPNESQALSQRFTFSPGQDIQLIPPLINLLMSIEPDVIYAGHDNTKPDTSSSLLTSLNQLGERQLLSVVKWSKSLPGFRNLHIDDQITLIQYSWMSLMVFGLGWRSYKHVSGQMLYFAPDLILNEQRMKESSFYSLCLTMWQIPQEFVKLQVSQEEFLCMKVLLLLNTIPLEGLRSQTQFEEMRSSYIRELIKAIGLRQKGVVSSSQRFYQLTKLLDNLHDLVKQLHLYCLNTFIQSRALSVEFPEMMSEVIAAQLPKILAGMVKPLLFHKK

CV-1 = test: Inhibitory concentration in CV-1 cell; format: functional, cell-based, Cercopithecidae; conditions: Chlorocebus aethiops
Androgen receptor [4] = biological target: T1, Androgen receptor

With `CC1=CC(C)(C)Nc2ccc3c(c21)/C(=C/c1cc(F)ccc1F)Oc1ccccc1-3` the IC50 (Androgen receptor [1]) was 1600 nM, the Ki (Glucocorticoid receptor [2]) was 173 nM and the IC50 (Glucocorticoid receptor [3]) was 371 nM. The Ki (Progesterone receptor) was 1.5 nM and the IC50 (CV-1) was over 10000 nM.
Compound `CC1=CC(C)(C)Nc2ccc3c(c21)/C(=C/c1ccccc1C)Oc1ccccc1-3` has a Ki (Glucocorticoid receptor [2]) of 564 nM, an IC50 (Glucocorticoid receptor [3]) of 1050 nM and a Ki (Progesterone receptor) of 0.66 nM. It also gave an IC50 (CV-1) of over 10000 nM and an IC50 (Androgen receptor [4]) of 1060 nM.
For `CC1=CC(C)(C)Nc2ccc3c(c21)/C(=C/c1ccc(F)c(F)c1)Oc1ccccc1-3`, the IC50 (Androgen receptor [1]) was 916 nM, the Ki (Glucocorticoid receptor [2]) was 237 nM and the IC50 (Glucocorticoid receptor [3]) was 1650 nM. For the same compound, the Ki (Progesterone receptor) was 3.6 nM and the IC50 (CV-1) was over 10000 nM.
